Data published in the RNAGym collection of RNA variant scans (doi:10.1126/science.aae0568).
This sample holds only a part of the variants without activity.

B1: tRNA (parent)
chain: GUUCCGUUGGCGUAAUGGUAACGCGUCUCCCUCCUAAGGAGAAGACUGCGGGUUCGAGUCCCGUACGGAACG

Variants of: B1
Test: yeast fitness relative to wild type (ratio to wild type); higher = fitter; tRNA-Arg(CCU), competitive growth, 37 C, YPD
How it was run: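 The tRNA-Arg(CCU) gene variants were made by chemical synthesis with a 3% per-site mutation rate at 69 sites and inserted at the native genomic locus of Saccharomyces cerevisiae. After pooling, the strains were competed in YPD at 37°C for 24 hours in six parallel replicates. Gene amplicons from the start population and each end population were read by 100-nucleotide paired-end sequencing, and Darwinian fitness relative to wild type was taken from genotype frequency changes. Genotypes needed ≥ 100 starting reads, and estimates < 0.5 were set to 0.5.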

| Variant | yeast fitness |
| --- | --- |
| GUUCCGUUGGCGUAAUGGUAACGCGUCUCUCUCCUAAGGAGAAGACUGAGGAUUCGAGUCGCGUACGGAUCG [C30U C49A G52A C61G A70U] | ≤ 0.5 |
| GUUCCGUUGGCGUAAUGGUAACGCGUCUCUCUGCUAAGGAGAAGACUGCGGGUUCGAGUCCCGUACGGCACG [C30U C33G A69C] | 0.546 |
| GUUCCGUUGGCGUAAUGGUAACGCGUCUCUCUACUAAGGACUAGACUGCGGGUUCGAGUCCCGUACGGAACG [C30U C33A G41C A42U] | ≤ 0.5 |
| GUUCCGUUGGCGUAAUGGUAACGCGUCUCUCUCCUAAAGAGAAGACUGCGGGUUCGAGUCCCGUACGGUACG [C30U G38A A69U] | 0.781 |
| GUUCCGUUGGCGUAAUGGUAACGCGUCUCUCUCCUAAGGAGAAGACUGCGGGUUGGACUCCCGUACGGAACG [C30U C55G G58C] | 0.526 |
| GUUCCGUUGGCGUAAUGGUAACGCGUCUCUUUCCUCAGGAGAAGACUGCGGGUUCGAGUCCCGUACGGAACG [C30U C31U A36C] | ≤ 0.5 |
| GUUCCGUUGGCGUAAUGGUAACGCGUCUCUCUCUUAUGGAGAAGACUGCGGGUUCGAGCCCCGUAUGGAACG [C30U C34U A37U U59C C66U] | 0.565 |
| GUUCCGUUGGCGUAAUGGUAACGCGUCUCUCUCUUAAGGAGAAGACUGCGCGUUUGAGUCCCGUACGGAACG [C30U C34U G51C C55U] | ≤ 0.5 |
| GUUCCGUUGGCGUAAUGGUAACGCGUCUCUCUCGUAAGGAGAAGACUGCGGGUUCGGGUCCCGUACGGAACG [C30U C34G A57G] | 0.569 |
| GUUCCGUUGGCGUAAUGGUAACGCGUCUCUCUCCUAAGGAGAAGAAUGCGGGUUCGAGUCCCGUACGGAACG [C30U C46A] | 0.982 |
| GUUCCGUUGGCGUAAUGGUAACGCGUCUCUCUCCUAAGGAGAAGAUUGCGGGUUCGAGUCCCGUACGGAACG [C30U C46U] | 0.966 |
| GUUCCGUUGGCGUAAUGGUAACGCGUCUCUCUCCUAAGGAGAAGAGUGCGGGUUCGAGUCCCGUACGGAACG [C30U C46G] | 0.874 |
| GUUCCGUUGGCGUAAUGGUAACGCGUCUCUCUGCUAAGGAGAAGAGUGCGGGUUCGAGUCCCGUACGGAACG [C30U C33G C46G] | ≤ 0.5 |
| GUUCCGUUGGCGUAAUGGUAACGCGUCUCUCUCCUAAGGAGAAGAAUGCGGGUUCGAGUCACGUACGAAACG [C30U C46A C61A G68A] | ≤ 0.5 |
| GUUCCGUUGGCGUAAUGGUAACGCGUCUCUCUCCUAAGGAGAAGACUGCGGGUUCGAGUCACGUACGGAACG [C30U C61A] | 0.648 |
| GUUCCGUUGGCGUAAUGGUAACGCGUCUCUCUCCUAAGGAGAAGCCUGCGGGUUCGAGUCCCGUACGGAACG [C30U A45C] | 0.72 |
| GUUCCGUUGGCGUAAUGGUAACGCGUCUCUCUCCUAAGGAGAAGGCUGCGGGUUCGAGUCCCGUACGGAACG [C30U A45G] | 0.781 |
| GUUCCGUUGGCGUAAUGGUAACGCGUCUCUCUCCUAACGAGAAGACUGCGGGUUCGAGUCCCGUACGGAACG [C30U G38C] | 0.66 |
| GUUCCGUUGGCGUAAUGGUAACGCGUCUCUCUCCUAAAGAGAAGACUGCGGGUUCGAGUCCCGUACGGAACG [C30U G38A] | 1 |

| Variant | yeast fitness |
| --- | --- |
| GUUCCGUUGGCGUAAUGGUAACGCGUCUCUGUCCAAAGGAGAAGACUGCGGGUUCGAGUCCCGUACGGAACG [C30U C31G U35A] | 0.62 |
| GUUCCGUUGGCGUAAUGGUAACGCGUCUCUCUCCUAAGGAGAAGACUGCGGGUUCGAGUCCCGUGCGGAACG [C30U A65G] | 0.932 |
| GUUCCGUUGGCGUAAUGGUAACGCGUCUCUCUCCUAAGGAGAAGACUGCGGGUUCGAGUCCCGUUCGGAACG [C30U A65U] | 0.876 |
| GUUCCGUUGGCGUAAUGGUAACGCGUCUCUCUCCUAAGGAGAAGACUGCGGGUUCGAGUCCCGUACGGUCCG [C30U A69U A70C] | 0.737 |
| GUUCCGUUGGCGUAAUGGUAACGCGUCUCUCUCGUAAGGAGAAGAUUGCGGGUUCGAGUCCCGUACGGAACG [C30U C34G C46U] | ≤ 0.5 |
| GUUCCGUUGGCGUAAUGGUAACGCGUCUCUCUCCUAAGGAGAAGAAUGCAGGUUCGAGUCCCGUACGGAACG [C30U C46A G50A] | 0.632 |
| GUUCCGUUGGCGUAAUGGUAACGCGUCUCUGUCCUAAGGAGAAGACUGCGGGUUCGAGUCCCGUAUGGAACG [C30U C31G C66U] | 0.512 |
| GUUCCGUUGGCGUAAUGGUAACGCGUCUCUCUACUAAGGAGAAGACUGCGGGUUCCAGUCCCGUACGGACCG [C30U C33A G56C A70C] | ≤ 0.5 |
| GUUCCGUUGGCGUAAUGGUAACGCGUCUCUCUCCUAAGGAGAAGACUGCGGGUUCGAGUCCUGUACGGAACG [C30U C62U] | 0.868 |
| GUUCCGUUGGCGUAAUGGUAACGCGUCUCUCUACUUAGGAGAUGACUGCGGGUCCAAGUCCCGUACGGAACG [C30U C33A A36U A43U U54C G56A] | 0.54 |
| GUUCCGUUGGCGUAAUGGUAACGCGUCUCUCUCGUAAGGAGAAGACUGCGGGUUCGAGCCCCGUACGGAACG [C30U C34G U59C] | ≤ 0.5 |
| GUUCCGUUGGCGUAAUGGUAACGCGUCUCUCUCGUAAGGAGAAGAUUGCGGGUUUGAGUCCCGUACCGAACG [C30U C34G C46U C55U G67C] | ≤ 0.5 |
| GUUCCGUUGGCGUAAUGGUAACGCGUCUCUUUCCUAAGGACAAGACUGCGGGUUCGAGUCCCGUACGGAACG [C30U C31U G41C] | 0.526 |
| GUUCCGUUGGCGUAAUGGUAACGCGUCUCUGUCCUAAGGAGACGACUGCGAGUUCGAGUCCCGUACGGAACG [C30U C31G A43C G51A] | 0.565 |
| GUUCCGUUGGCGUAAUGGUAACGCGUCUCUCUCCUAAGGAGAAGACUGCGGGUUCGAGUCCCGUAGGGAACG [C30U C66G] | 0.617 |
| GUUCCGUUGGCGUAAUGGUAACGCGUCUCUCUCCUAAGGAGAAGACUGCGGGUUCGAGUCCCGUAAGGAACG [C30U C66A] | 0.765 |
| GUUCCGUUGGCGUAAUGGUAACGCGUCUCUCUACUAAGGAGAGGACUGCGGGUUCGAGUCCCGUACGGAACG [C30U C33A A43G] | ≤ 0.5 |
| GUUCCGUUGGCGUAAUGGUAACGCGUCUCUAUCCUAAGGAGAAGACUGCGGGUGCGAGUCCCGUACGGAACG [C30U C31A U54G] | 0.549 |
